Experimental data collected from several papers.
Each line is one published result; the experiments were not run side by side. pEC50: −log10 of the molar value.

| Compound | tested on | test | test system | conditions | quantity | result |
| --- | --- | --- | --- | --- | --- | --- |
| Cc1[nH]c(C(=O)Nc2ccc(C(=O)NCC(=O)O)cc2N2CCN(C(=O)OC(C)(C)C)CC2)c(Cl)c1Cl | Klebsiella aerogenes | microbial growth, broth dilution | ATCC13408 |  | MIC | > 32 µg/mL |
| C=CC(=O)c1cccnc1Nc1cccc(C(F)(F)F)c1 | U-87 MG | cell growth or viability, SRB |  | 48 h | GI50 | 7.51 µM |
| CC(=NNC(=O)COc1ccc2c(C)c(Cc3ccccc3)c(=O)oc2c1C)c1ccc(Br)cc1 | HCT-116 | cell growth or viability, MTT |  | 6.3 µg/mL | viability | 49.9% |
| C=CC(=O)NC1CCN(c2ncc3ncnc(Nc4ccc(Oc5ccc6c(c5)ncn6C)c(C)c4)c3n2)CC1 | EKVX | cell growth or viability |  |  | pEC50 | 8.60 |
| COc1cccc(C(=O)COc2nc(C)cc(C)c2C#N)c1 | Leishmania infantum | parasite growth | mouse Macrophage | intracellular, amastigote | pEC50 | < 4.19 |
| C=CC(=O)c1cccnc1Nc1cc(C(F)(F)F)ccc1OCc1ccccc1 | U-87 MG | cell growth or viability, SRB |  | 48 h | GI50 | 9.65 µM |
| Cc1[nH]c(C(=O)Nc2ccc(C(=O)NCC(=O)O)cc2N2CC[C@H](NC(=O)OC(C)(C)C)C2)c(Cl)c1Cl | Klebsiella aerogenes | microbial growth, broth dilution | ATCC13408 |  | MIC | > 32 µg/mL |
| CNc1ccnc(SCC(=O)c2ccccc2)c1C#N | Leishmania infantum | parasite growth | mouse Macrophage | intracellular, amastigote | pEC50 | < 4.19 |
| Cl.N[C@H]1CCN(c2cc(C(=O)NCC(=O)O)ccc2NC(=O)c2cc(Br)c(Br)[nH]2)C1 | Klebsiella aerogenes | microbial growth, broth dilution | ATCC13408 |  | MIC | > 32 µg/mL |
| C=CC(=O)c1cccnc1Nc1cc(C(F)(F)F)ccc1OC | U-87 MG | cell growth or viability, SRB |  | 48 h | GI50 | 7.72 µM |
| Cc1[nH]c(C(=O)Nc2ccc(C(=O)NCC(=O)O)cc2N2CC[C@@H](N)C2)c(Cl)c1Cl.Cl | Klebsiella aerogenes | microbial growth, broth dilution | ATCC13408 |  | MIC | > 32 µg/mL |
| Cc1cc(C)c(C#N)c(SCC(=O)c2ccccn2)n1 | Leishmania infantum | parasite growth | mouse Macrophage | intracellular, amastigote | pEC50 | 4.34 |
